Laboratory results as given in ChEMBL document CHEMBL1137567, “First example of phosphoramidate approach applied to a 4'-substituted purine nucleoside (4'-azidoadenosine): conversion of an inactive nucleoside to a submicromolar compound versus hepatitis C virus” (J Med Chem, 2007).

Columns and labels:
Hepatitis C virus = assay: Inhibition of HCV 1b in Huh7 cells by replicon assay; format: functional, organism-based, Hepacivirus hominis; conditions: Huh-7
In short: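 Huh-7-derived line 2209-23 stably carrying a bicistronic HCV genotype 1b replicon with a renilla luciferase reporter. Replication was read out by the reporter. The EC50 is the concentration reducing HCV replication by 50%.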

[1] = Cytotoxicity activity against Huh7 cells by WST assay; format: cell-based, Huh-7; conditions: human
In short: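 Cytotoxicity was read out as the CC50, the concentration lowering cell viability by 50%, from a WST viability readout. Cells were the HCV replicon cell line 2209-23, derived from Huh-7 and carrying a stable genotype 1b bicistronic replicon with a renilla luciferase reporter.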

| EC50 (Hepatitis C virus) | Structure (SMILES) | CC50 [1] |
| --- | --- | --- |
| 1.5 µM | CCOC(=O)[C@H](C)NP(=O)(OC[C@@]1(N=[N+]=[N-])O[C@@H](n2cnc3c(N)ncnc32)[C@H](O)[C@@H]1O)Oc1ccccc1 (some centres undefined) | > 100 µM |
| > 100 µM | C[C@H](NP(=O)(OC[C@@]1(N=[N+]=[N-])O[C@@H](n2cnc3c(N)ncnc32)[C@H](O)[C@@H]1O)Oc1cccc2ccccc12)C(=O)OC(C)(C)C (some centres undefined) | > 100 µM |
| > 100 µM | C[C@H](NP(=O)(OC[C@@]1(N=[N+]=[N-])O[C@@H](n2cnc3c(N)ncnc32)[C@H](O)[C@@H]1O)Oc1ccccc1)C(=O)OC(C)(C)C (some centres undefined) | > 100 µM |

Further lines, the compound ahead of its results:

| Structure (SMILES) | EC50 (Hepatitis C virus) | CC50 [1] |
| --- | --- | --- |
| C[C@H](NP(=O)(OC[C@@]1(N=[N+]=[N-])O[C@@H](n2cnc3c(N)ncnc32)[C@H](O)[C@@H]1O)Oc1cccc2ccccc12)C(=O)OCc1ccccc1 (some centres undefined) | 0.22 µM | > 100 µM |
| C[C@H](NP(=O)(OC[C@@]1(N=[N+]=[N-])O[C@@H](n2cnc3c(N)ncnc32)[C@H](O)[C@@H]1O)Oc1ccccc1)C(=O)OCc1ccccc1 (some centres undefined) | 4 µM | > 100 µM |
| [N-]=[N+]=N[C@]1(CO)O[C@@H](n2cnc3c(N)ncnc32)[C@H](O)[C@@H]1O | > 100 µM | > 100 µM |
| CCOC(=O)[C@H](C)NP(=O)(OC[C@@]1(N=[N+]=[N-])O[C@@H](n2cnc3c(N)ncnc32)[C@H](O)[C@@H]1O)Oc1cccc2ccccc12 (some centres undefined) | 0.59 µM | > 100 µM |
